Test results taken from PMC5845419 (RMD Open, 2018).
“Also recorded” adds a separate entry of the source. Where two headings read alike, the source gives them in different places. Each block holds one compound with its values, some of them ahead of it.

Legend:
[1] = type: in vivo, human
Method in brief: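 Adults with gout, open-label, randomised by incomplete block design; 7-day treatment periods, oral dosing ~30 min after standardised breakfast. Serial plasma samples on days 7–35 and timed total-catch urine (1-hour rising to 2- or 10-hour intervals) with scheduled water intake. Plasma by protein precipitation, urine diluted with water; LC-MS/MS. Mixed-effects model (treatment fixed, subject random); geometric means.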

[2] = Safety and tolerability, phase IIa study in adults with gout; type: in vivo, human; settings: all dose combinations of verinurad (2.5–20 mg) and allopurinol 300 mg once daily
[3] = single oral 10 mg dose, healthy volunteers; cited from earlier work
serum urate (sUA) = assay: Serum urate; type: in vivo, human; settings: 7 days, adults with gout
Method in brief: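 Adults with gout, 7-day periods; second dose of twice-daily regimen given after evening meal ~10 hours after first. Serum sampled at preset intervals on baseline (day −1) and days 7–35; non-ULT subjects started colchicine ~day −7. Emax as maximum per cent sUA change from baseline; mixed-effects model (sequence, treatment fixed; subject random; baseline covariate) giving least-squares means.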

[4] = allopurinol 600 mg once daily vs 300 mg twice daily
[5] = verinurad 2.5 mg + allopurinol 300 mg once daily
[6] = verinurad 20 mg + allopurinol 300 mg once daily

least-squares geometric mean ratio (90% CI), oxypurinol Cmax [1, 4]: 122 (103 to 146)
Structure (SMILES): O=c1[nH]c(=O)c2c[nH]nc2[nH]1 [oxypurinol]

Structure (SMILES): CC(C)(Sc1ccncc1-c1ccc(C#N)c2ccccc12)C(=O)O [verinurad]
Tmax ([1]; human, plasma, oral, median Tmax, range across verinurad doses 2.5–20 mg in combination with allopurinol 300 mg once daily): 3 to 3.97 h
Ae0–24 (amount excreted in urine) [1, 5]: 17.8 µg
Ae0–24 (amount excreted in urine) [1, 6]: 165 µg
effect of verinurad on plasma PK of allopurinol ([1]; verinurad 2.5–20 mg + allopurinol 300 mg once daily): no effect; also recorded: did not affect
tolerability [2]: generally well tolerated
tolerability ([2]; listed as Verinurad): well tolerated
fraction of dose absorbed [3]: ~ 64%
median time to maximum observed plasma concentration (Tmax) [3]: 0.5 h
terminal half-life [3]: 15 h
least-squares mean Emax (maximum per cent decrease in sUA from baseline) (serum urate (sUA); [5]): 47%
least-squares mean Emax (maximum per cent decrease in sUA from baseline) (serum urate (sUA); verinurad 5 mg + allopurinol 300 mg once daily): 59%
least-squares mean Emax (maximum per cent decrease in sUA from baseline) (serum urate (sUA); verinurad 7.5 mg + allopurinol 300 mg once daily): 60%
least-squares mean Emax (maximum per cent decrease in sUA from baseline) (serum urate (sUA); verinurad 10 mg + allopurinol 300 mg once daily): 67%
least-squares mean Emax (maximum per cent decrease in sUA from baseline) (serum urate (sUA); verinurad 15 mg + allopurinol 300 mg once daily): 68%
least-squares mean Emax (maximum per cent decrease in sUA from baseline) (serum urate (sUA); [6]): 74%

least-squares geometric mean ratio (90% CI), allopurinol Cmax [1, 4]: 204 (162 to 257)
change of allopurinol Ae0–24 and CLR0–24 by verinurad ([1]; verinurad at any dose (2.5–20 mg) + allopurinol 300 mg once daily): generally unchanged
Structure (SMILES): Oc1ncnc2[nH]ncc12 [allopurinol, reference compound]
least-squares mean Emax (maximum per cent decrease in sUA from baseline) (serum urate (sUA); allopurinol 300 mg once daily alone): 40%
least-squares mean Emax (maximum per cent decrease in sUA from baseline) (serum urate (sUA); allopurinol 300 mg twice daily alone): 54%
least-squares mean Emax (maximum per cent decrease in sUA from baseline) (serum urate (sUA); allopurinol 600 mg once daily alone): 54%
